The target of data set [1] is Dipeptidyl peptidase 2 (Homo sapiens) (UniProt Q9UHL4). Description: Inhibition of recombinant human DPP2 using Lys-Ala-pNA as substrate at 1 to 10 uM preincubated for 15 mins followed by substrate addition and measured for 10 mins. The note with it: dose 1-10 µM, time 25.0 min. The gist of the method: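 Recombinant human DPP2 with 1 mM Lys-Ala-pNA, pH 5.5, in 100 mM NaAc, 10 mM EDTA and 14 μg/mL aprotinin. Compound at 1 and 10 μM, preincubated 15 min at 37 °C. pNA release read kinetically at 405 nm for at least 10 min at 37 °C.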

Data set [2] deals with Alpha-synuclein (Homo sapiens) (UniProt P37840). Description: Inhibition of alpha-synuclein (unknown origin) dimerization transfected in PREP knockout HEK293 cells at 10 uM incubated for 4 hrs by luminescence based multimode plate reader method. Format: cell-based. In short, it runs like this: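 Split Gaussia luciferase protein-fragment complementation in HEK-293 PREP-KO cells, run like the N2A protocol. Cells transfected with αSyn-Gluc1 and αSyn-Gluc2; 48 h later treated 4 h at 10 μM. Luminescence read after injecting native coelenterazine.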

For data set [3], the system named is HEK293. Put plainly: Induction of autophagy in PREP knockout HEK293 cells assessed as LC3B-II expression level at 10 uM incubated for 24 hrs by Western blot analysis. It counts as functional, cell-based. The conditions noted are these: Homo sapiens. In short, it runs like this: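 HEK-293 PREP-KO cells, grown with 20% FBS, plated 500,000/well and attached overnight. Treated at 10 μM for 4 or 24 h (0.1% DMSO vehicle), then lysed in RIPA. LC3BII measured by Western blot, 30 μg protein loaded, band OD normalized to β-actin or vinculin.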
In general terms: A western blot detects proteins with antibodies after separation by electrophoresis.

Another data set has as its system SH-SY5Y. Description: Cytotoxicity against human SH-SY5Y cells assessed as cell viability at 1 to 100 uM incubated for 24 hrs by MTT assay. Format: toxicity, cell-based. The note with it: dose 1-100 µM.
The target of data set [4] is Alpha-synuclein (Homo sapiens) (UniProt P37840). Put plainly: Inhibition of alpha-synuclein (unknown origin) dimerization transfected in mouse Neuro2a cells at 10 uM incubated for 4 hrs by Protein-fragment complementation assay. Format: cell-based.
The test system of data set [5] is HEK293. Description: Activation of PP2A in HEK293 cells assessed as increase in total PP2Ac level at 0.01 to 50 uM incubated for 4 hrs by Western blot analysis. Format: cell-based. The conditions noted are these: Homo sapiens, filed as activator, dose 0.01-50 µM. The gist of the method:
(§1)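 HEK-293 cells seeded 500,000/well, attached overnight, then exposed to compound (0.1% DMSO vehicle) for 4 or 24 h. Lysed in RIPA. Western blot with 30 μg protein on 4–20% gels, PVDF transfer, skim-milk block, primary antibody overnight at +4 °C. Detection by chemiluminescence, band OD normalized to β-actin or vinculin. pPP2Ac is the Tyr307-phosphorylated form.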

For data set [6], the system named is HEK293. Put plainly: Activation of PP2A in HEK293 cells assessed as increase in total PP2Ac level at 10 uM incubated for 4 hrs by immunoblot analysis. Format: cell-based. The note with it: Homo sapiens, filed as activator. In short, it runs like this: as §1
Data set [7] has as its system HEK293. Put plainly: Activation of PP2A in HEK293 cells assessed as increase in LC3B-II level at 10 uM incubated for 4 hrs by immunoblot analysis. The note with it: Homo sapiens, filed as activator. Format: cell-based. In short, it runs like this:
as §1

The subject of data set [8] is HEK293. Put plainly: Activation of PP2A in HEK293 cells assessed as increase in total PP2Ac level at 10 uM incubated for 24 hrs by immunoblot analysis. Format: cell-based. The conditions noted are these: Homo sapiens, filed as activator. The gist of the method: as §1
In data set [9] the test system is HEK293. Description: Activation of PP2A in HEK293 cells assessed as increase in LC3B-II level at 10 uM incubated for 24 hrs by immunoblot analysis. The note with it: Homo sapiens, filed as activator. Format: cell-based. In short, it runs like this: as §1
The test system of data set [10] is Mus musculus. Put plainly: Upregulation of total PP2Ac level in C57BL/6JRccHsd mouse brain at 10 mg/kg, ip measured after 45 mins by Western blot analysis. It counts as functional, organism-based. In short, it runs like this: (§2)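 Mice given 10 mg/kg i.p. in 5% Tween-20 in 0.9% NaCl, with vehicle-injected controls. Brains collected 45 min after injection. Homogenates analysed by Western blot for pPP2A, PP2A and LC3BII, with OD normalized to β-actin or vinculin.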

Data set [11] has as its system Mus musculus. Put plainly: Upregulation of LC3B-II level in C57BL/6JRccHsd mouse brain at 10 mg/kg, ip measured after 45 mins by Western blot analysis. It counts as functional, organism-based. In short, it runs like this: as §2
For data set [12], the system named is Mus musculus. Description: Anti-parkinson activity in AAV2-CBA-alpha-synuclein virus vector injected Parkinson's disease C57BL/6JRccHsd mouse model assessed as motor deficit by measuring decrease in use of ipsilateral forepaw usage at 10 mg/kg/day, ip administered for 2 to 4 weeks of treatment by cylinder test. Format: functional, organism-based. The conditions noted are these: time 2-4 weeks. In short, it runs like this:
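Male C57BL/6JRCcHsd mice, 10–11 weeks old, got a unilateral AAV2-CBA-αSyn injection above the SNpc. Dosing started 4 weeks later at 10 mg/kg/day i.p. by Alzet minipump. Ipsilateral forepaw use was scored by cylinder test at 6 and 8 weeks post-injection, against vehicle-treated αSyn-injected and AAV-GFP control mice. Two-way ANOVA with Dunnett's comparisons was used.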

In data set [13] the test system is Mus musculus. Description: Downregulation of alpha-syn oligomer in C57BL/6JRccHsd mouse substantia nigra pars compacta injected with AAV2-CBA-alpha-synuclein virus at 10 mg/kg/day, ip administered for 2 weeks by optical density based analysis. Format: functional, organism-based. In short, it runs like this:
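Unilateral AAV2-CBA-αSyn was injected above the SNpc of male C57BL/6JRCcHsd mice. Dosing at 10 mg/kg/day i.p. by Alzet minipump began 4 weeks after injection. Brain sections were immunostained for oligomer-specific αSyn and optical density was measured in striatum and SNpc, with n = 7–9/group, reported as mean ± SEM.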

For data set [14], the system named is Mus musculus. Description: Neuroprotective activity against AAV2-CBA-GFP injected C57BL/6JRccHsd mouse model of Parkinson's disease assessed as change in tyrosine hydroxylase positive dopaminergic neuron immunoreactivity in substantia nigra pars compacta at 10 mg/kg/day, ip administered for 2 weeks by optical density based analysis. It counts as functional, organism-based.

The test system of data set [15] is Mus musculus. Put plainly: Neuroprotective activity against AAV2-CBA-alpha-synuclein virus vector injected C57BL/6JRccHsd mouse model of Parkinson's disease assessed as change in tyrosine hydroxylase positive cell count in substantia nigra pars compacta at 10 mg/kg/day, ip administered for 2 weeks by optical density based analysis. It counts as functional, organism-based.

Activity calls are given as the source filed them. The calls are words filed in the database; no cut-off is given here.

Turning to `Cc1nc(CCCc2ccccc2)oc1N1CCC[C@H]1C#N`, the inhibition entry in data set [1] and in [2] was “inactive” each time. Moreover, the result with HEK293 [3], with Mus musculus [13], in the data set on Mus musculus [14] and with Mus musculus [15] was inactive. Besides, the Activity result with SH-SY5Y was “Non-Toxic”. For the same compound, the inhibition entry in data set [4] was “Active”. Further, the result in the data set with HEK293 [5], with HEK293 [6], with HEK293 [7], in the data set with HEK293 [8], in the data set with HEK293 [9] and with Mus musculus [10] was Active. The result with Mus musculus [11] and in the data set on Mus musculus [12] was Active.

The values are drawn from ChEMBL document CHEMBL5352503, “Nonpeptidic Oxazole-Based Prolyl Oligopeptidase Ligands with Disease-Modifying Effects on α-Synuclein Mouse Models of Parkinson's Disease” (J Med Chem, 2023).
